# Positions of bridges follow the written chain, without caps; N, C: chain ends. Non-standard residues stand in square brackets, D forms with d. Residues, ends and D or L forms follow the SMILES beside them. sY = N[C@@H](Cc1ccc(OS(=O)(=O)O)cc1)C(=O)O
# Experiments:
# [1] = Displacement of [3H]-epibatidine from Aplysia californica Acetylcholine-binding protein measured after 1 hr by liquid scintillation counter
# Outline: (§1)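 Recombinant AChBP expressed in E. coli (IPTG induction, 16 °C), coated onto wells at 1 ng μL−1. Incubated 1 h at 4 °C with [3H]-epibatidine (1 nM final) and increasing peptide in PBS with 0.05% BSA. Unbound ligand washed off; bound radioactivity counted by liquid scintillation. One-site competition fit gives Ki. Triplicate, three independent experiments; pKi as mean with 95% CI.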
# [2] = target: Acetylcholine-binding protein (Lymnaea stagnalis, UniProt P58154); assay: Displacement of [3H]-epibatidine from Lymnaea stagnalis Acetylcholine-binding protein measured after 1 hr by liquid scintillation counter; outline: as §1
# Sequence of Acetylcholine-binding protein (P58154 whole entry): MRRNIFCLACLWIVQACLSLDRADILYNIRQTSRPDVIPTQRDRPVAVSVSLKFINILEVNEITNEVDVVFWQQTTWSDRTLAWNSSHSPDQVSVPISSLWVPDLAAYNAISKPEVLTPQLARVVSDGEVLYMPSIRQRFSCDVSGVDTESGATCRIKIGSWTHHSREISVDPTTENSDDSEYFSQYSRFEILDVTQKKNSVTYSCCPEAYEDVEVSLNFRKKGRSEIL
SMILES,pKi [1],Ki [2] [µM]
"CC(C)C[C@@H]1NC(=O)[C@H](CO)NC(=O)[C@@H]2CSSC[C@@H](C(=O)O)NC(=O)[C@H](Cc3ccc(OS(=O)(=O)O)cc3)NC(=O)[C@H](CC(=O)O)NC(=O)[C@@H]3CCCN3C(=O)[C@H](CC(N)=O)NC(=O)[C@H](CC(N)=O)NC(=O)[C@H](C)NC(=O)[C@H](C)NC(=O)[C@H](CSSC[C@H](NC(=O)CN)C(=O)N2)NC(=O)[C@@H]2CCCN2C(=O)[C@@H]2CCCN2C1=O (H-GCCSLPPCAANNPD[sY]C-OH; disulfide 2-8, 3-16)",8.33,> 100
"CC(C)C[C@@H]1NC(=O)[C@H](CO)NC(=O)[C@@H]2CSSC[C@@H](C(N)=O)NC(=O)[C@H](Cc3ccc(OS(=O)(=O)O)cc3)NC(=O)[C@H](CC(=O)O)NC(=O)[C@@H]3CCCN3C(=O)[C@H](CC(N)=O)NC(=O)[C@H](CC(N)=O)NC(=O)[C@H](C)NC(=O)[C@H](C)NC(=O)[C@H](CSSC[C@H](NC(=O)CN)C(=O)N2)NC(=O)[C@@H]2CCCN2C(=O)[C@@H]2CCCN2C1=O (H-GCCSLPPCAANNPD[sY]C-NH2; disulfide 2-8, 3-16)",8.92,3.8
"CC(C)C[C@@H]1NC(=O)[C@H](CO)NC(=O)[C@@H]2CSSC[C@@H](C(=O)O)NC(=O)[C@H](Cc3ccc(O)cc3)NC(=O)[C@H](CC(=O)O)NC(=O)[C@@H]3CCCN3C(=O)[C@H](CC(N)=O)NC(=O)[C@H](CC(N)=O)NC(=O)[C@H](C)NC(=O)[C@H](C)NC(=O)[C@H](CSSC[C@H](NC(=O)CN)C(=O)N2)NC(=O)[C@@H]2CCCN2C(=O)[C@@H]2CCCN2C1=O (H-GCCSLPPCAANNPDYC-OH; disulfide 2-8, 3-16)",7.51,> 100
"CC(C)C[C@@H]1NC(=O)[C@H](CO)NC(=O)[C@@H]2CSSC[C@@H](C(N)=O)NC(=O)[C@H](Cc3ccc(O)cc3)NC(=O)[C@H](CC(=O)O)NC(=O)[C@@H]3CCCN3C(=O)[C@H](CC(N)=O)NC(=O)[C@H](CC(N)=O)NC(=O)[C@H](C)NC(=O)[C@H](C)NC(=O)[C@H](CSSC[C@H](NC(=O)CN)C(=O)N2)NC(=O)[C@@H]2CCCN2C(=O)[C@@H]2CCCN2C1=O (H-GCCSLPPCAANNPDYC-NH2; disulfide 2-8, 3-16)",8.85,9.12

# Reference: ChEMBL document CHEMBL5136968, “Posttranslational modifications of α-conotoxins: sulfotyrosine and C-terminal amidation stabilise structures and increase acetylcholine receptor binding” (RSC Med Chem, 2021)
